Results collected from several papers.
Target: Calcium/calmodulin-dependent protein kinase kinase 2 (CAMKK2, Homo sapiens, UniProt Q96RR4)

Compound | read-out | technique | tested at | remaining binding [%]
Cc1cnc(Nc2ccc(C(=O)N3CCC(N4CCCC4)CC3)cc2)nc1-c1cc2ccccc2s1 | binding | competition with immobilised ligand | 1 µM | 81
CC1=C(C#N)C(c2ccc3c(c2)c(NC(=O)c2ccccc2C)nn3C)C(C#N)=C(C)N1 | cell-free assay | competition with immobilised ligand | 1 µM | 100
COc1cnc(Nc2cccc(S(N)(=O)=O)c2)nc1N1CCN(c2ccccc2)CC1 | binding | competition with immobilised ligand | 1 µM | 92
C=CC(=O)N1CCC(C(=O)NCC(=O)N2CCN(c3nc(-c4cnc(N)nc4C(F)F)nc(N4CCOCC4)n3)CC2)CC1 | binding | competition with immobilised ligand | 1 µM | 95
CN(C)c1ncc(F)c(-c2cnn3ncccc23)n1 | binding | – | 1 µM | 86
O=C(Nc1c[nH]nc1C(=O)NC1CCNCC1)c1cc(F)cc(F)c1 | binding | competition with immobilised ligand | 1 µM | 91
CC(C)CC(=O)N1CCc2nc(-c3ccc(Br)cc3)nc(N(C)Cc3ccccc3)c2C1 | cell-free assay | competition with immobilised ligand | 0.1 µM | 100
C[C@@H](c1ccc(-n2cnc3c(N)ncnc32)cc1)N1CCc2nn(C)c(Cc3ccccc3)c2C1=O | binding | competition with immobilised ligand | 0.1 µM | 94
CN(C)c1nccc(-c2cnn3ncccc23)n1 | binding | – | 1 µM | 82
C[C@H](c1ccc(F)cc1)N(Cc1cccc(C(=O)O)c1)C(=O)c1cnc2ccccc2c1 | cell-free assay | competition with immobilised ligand | 1 µM | 95
O=C(c1ccc(Nc2nccc(-c3cc4ccccc4s3)n2)cc1)N1CCC(N2CCCC2)CC1 | binding | competition with immobilised ligand | 1 µM | 82
CNC(=O)[C@@H]1CC[C@@H](n2c(-c3ccc4cnccc4c3)nc3ccc(C(=O)NCc4cccc(C(N)=O)c4)cc32)C1 | binding | competition with immobilised ligand | 1 µM | 85
N[C@@H]1CCN(c2nccc(-c3cnn4ncccc34)n2)C1 | binding | – | 1 µM | 100
CNC(=O)c1ccc(Nc2ncc(C(F)(F)F)c(NCc3nccnc3N(C)S(C)(=O)=O)n2)cc1 | cell-free assay | competition with immobilised ligand | 0.1 µM | 68
CN(CCCC(F)(F)F)c1nccc(-c2cnn3ncccc23)n1 | binding | – | 1 µM | 100
CCN1CCN(Cc2ccc(C(=O)Nc3ccc(C)c(Oc4ccc5c(c4)CC(=O)N5)c3)cc2C(F)(F)F)CC1 | binding | competition with immobilised ligand | 1 µM | 96
COc1ccnn2ncc(-c3ccnc(N(C)C)n3)c12 | binding | – | 1 µM | 80
CCC(=N\O)/C(C)=C/c1ccc(F)cc1 | cell-free assay | competition with immobilised ligand | 1 µM | 98
C[C@H]1CCN(c2nccc(-c3cnn4ncccc34)n2)C1 | binding | – | 1 µM | 74
C[C@@H](c1cccc(C#N)c1)n1cc(Cl)cc(C(N)=O)c1=N | cell-free assay | competition with immobilised ligand | 1 µM | 100
